Laboratory results from ChEMBL document CHEMBL1146230, “New analogues of the potent cytotoxic saponin OSW-1” (J Med Chem, 2007).

Columns and labels:
G-361 = experiment: Cytotoxicity against human G361 cells after 72 hrs; format: functional
Method in brief: (§1)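 Cells grown in DMEM with 10% fetal calf serum, 4 mM glutamine, penicillin/streptomycin, 37 °C, 5% CO2. About 1.25×10^5 cells/mL seeded and stabilized 3 h. Compounds added in DMSO as serial (usually 6- and 4-fold) dilutions, top well usually 50 µM, DMSO final ≤0.6%. After 72 h, Calcein AM for 1 h, fluorescence read. Survival taken vs DMSO controls; TCS50 from dose-response curves; mean ± SD of three experiments.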

[1] = Cytotoxicity against mouse NIH 3T3 cells after 72 hrs; format: cell-based, NIH3T3; conditions: read-out: TCS50; method in brief: as §1
CCRF-CEM = experiment: Cytotoxicity against CEM cells after 72 hrs; format: functional, Homo sapiens; method in brief: as §1
A549 = experiment: Cytotoxicity against A549 cells after 72 hrs; format: functional, Homo sapiens; method in brief: as §1
K562 = experiment: Cytotoxicity against K562 cells after 72 hrs; format: functional, Homo sapiens; method in brief: as §1
HOS = experiment: Cytotoxicity against HOS cells after 72 hrs; format: functional, Homo sapiens; method in brief: as §1
MCF7 = experiment: Cytotoxicity against MCF7 cells after 72 hrs; format: functional, Homo sapiens; method in brief: as §1
[2] = Cytotoxicity against ARN8 cells after 72 hrs; format: functional, Homo sapiens; method in brief: as §1
HeLa = experiment: Cytotoxicity against HeLa cells after 72 hrs; format: functional, Homo sapiens; method in brief: as §1

| Compound | TCS50 (G-361) | CC50 at 72 h [1] | TCS50 (CCRF-CEM) | TCS50 (A549) | TCS50 (K562) | TCS50 (HOS) | TCS50 (MCF7) | TCS50 [2] | TCS50 (HeLa) |
| --- | --- | --- | --- | --- | --- | --- | --- | --- | --- |
| COc1ccc(C(=O)O[C@H]2[C@H](O[C@H]3C[C@H]4[C@@H]5CC=C6C[C@@H](O)CC[C@]6(C)[C@H]5CC[C@]4(C)[C@@]3(O)[C@H](C)C(=O)CCC(C)C)OC[C@@H](O)[C@@H]2O)cc1 | 3500 nM | > 50 µM | 1000 nM | 7200 nM | 1800 nM | 7200 nM | 3500 nM | 1500 nM | 2300 nM |
| COc1ccc(C(=O)O[C@H]2[C@H](O[C@@H]3[C@@H](OC(C)=O)[C@H](O[C@H]4C[C@H]5[C@@H]6CC=C7C[C@@H](O)CC[C@]7(C)[C@H]6CC[C@]5(C)[C@@]4(O)[C@H](C)C(=O)CCC(C)C)OC[C@@H]3O)OC[C@@H](O)[C@@H]2O)cc1 | 1000 nM | > 50 µM | 0.3 nM | 0.5 nM | 0.8 nM | 40 nM | 50 nM | 4 nM | 8 nM |
| COc1cccc2c1C(=O)c1c(O)c3c(c(O)c1C2=O)C[C@@](O)(C(C)=O)C[C@@H]3O[C@H]1C[C@H](N)[C@H](O)[C@H](C)O1 [DAUNORUBICIN] | 670 nM |  | 62 nM |  | 230 nM | 330 nM | 140 nM |  | 670 nM |
| CCCC(=O)[C@@H](C)[C@@]1(O)[C@@H](O[C@@H]2OC[C@H](O)[C@@H](O[C@@H]3OC[C@@H](O)[C@H](O)[C@H]3OC(=O)c3ccc(OC)cc3)[C@@H]2OC(C)=O)C[C@H]2[C@@H]3CC=C4C[C@@H](O)CC[C@]4(C)[C@H]3CC[C@@]21C | 3100 nM | > 50 µM | 0.5 nM | 0.9 nM | 1.4 nM | 140 nM | 90 nM | 3 nM | 12 nM |
| CCCCCC(=O)[C@@H](C)[C@@]1(O)[C@@H](O[C@@H]2OC[C@H](O)[C@H](O[C@@H]3OC[C@@H](O)[C@H](O)[C@H]3OC(=O)c3ccc(OC)cc3)[C@H]2OC(C)=O)C[C@H]2[C@@H]3CC=C4C[C@@H](O)CC[C@]4(C)[C@H]3CC[C@@]21C | 1400 nM | > 50 µM | 0.2 nM | 0.5 nM | 0.7 nM | 42 nM | 40 nM | 0.6 nM | 8 nM |
| COc1ccc(C(=O)O[C@H]2[C@H](O[C@@H]3[C@@H](OC(C)=O)[C@H](O[C@@H](CCC(C)C)[C@@H](C)[C@@]4(O)C(=O)C[C@H]5[C@@H]6CC=C7C[C@@H](O)CC[C@]7(C)[C@H]6CC[C@@]54C)OC[C@@H]3O)OC[C@@H](O)[C@@H]2O)cc1 | 14400 nM | > 50 µM | 280 nM | 480 nM | 430 nM | 11700 nM | 3400 nM | 500 nM | 1000 nM |
| CCCCCOC[C@@H](C)[C@@]1(O)[C@@H](O[C@@H]2OC[C@H](O)[C@H](O[C@@H]3OC[C@@H](O)[C@H](O)[C@H]3OC(=O)c3ccc(OC)cc3)[C@H]2OC(C)=O)C[C@H]2[C@@H]3CC=C4C[C@@H](O)CC[C@]4(C)[C@H]3CC[C@@]21C | 1900 nM | > 50 µM | <200 nM | <200 nM | <400 nM | 1800 nM | 860 nM | <400 nM | 350 nM |
| CC(=O)O[C@H]1[C@H](O[C@H]2C[C@H]3[C@@H]4CC=C5C[C@@H](O)CC[C@]5(C)[C@H]4CC[C@]3(C)[C@@]2(O)[C@H](C)C(=O)CCC(C)C)OC[C@H](O)[C@@H]1O | 2200 nM | > 50 µM | 200 nM | 4200 nM | 430 nM | 4200 nM | 1300 nM | 1950 nM | 570 nM |
